In experiment [1] the target is T1, Ectonucleoside triphosphate diphosphohydrolase 2 (Homo sapiens) (UniProt Q9Y5L3).
T1 sequence (whole entry): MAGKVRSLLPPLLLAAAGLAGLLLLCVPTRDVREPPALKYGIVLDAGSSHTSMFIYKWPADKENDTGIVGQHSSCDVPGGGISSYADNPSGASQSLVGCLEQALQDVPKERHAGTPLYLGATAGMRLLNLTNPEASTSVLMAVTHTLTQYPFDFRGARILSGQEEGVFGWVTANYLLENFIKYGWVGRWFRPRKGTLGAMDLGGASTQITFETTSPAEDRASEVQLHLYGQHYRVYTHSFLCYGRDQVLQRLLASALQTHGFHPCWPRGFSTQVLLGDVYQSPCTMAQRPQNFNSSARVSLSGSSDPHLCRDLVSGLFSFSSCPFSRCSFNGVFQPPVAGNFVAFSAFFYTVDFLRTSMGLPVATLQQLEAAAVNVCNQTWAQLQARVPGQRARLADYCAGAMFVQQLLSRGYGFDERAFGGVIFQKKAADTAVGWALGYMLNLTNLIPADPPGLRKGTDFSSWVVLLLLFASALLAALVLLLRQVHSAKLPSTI
Kind of experiment: Inhibition of human NTPDase 2 expressed in human 293T cells. It counts as cell-based.

Experiment [2] deals with T2, Ectonucleoside triphosphate diphosphohydrolase 1 (Homo sapiens) (UniProt P49961).
T2 sequence (whole entry): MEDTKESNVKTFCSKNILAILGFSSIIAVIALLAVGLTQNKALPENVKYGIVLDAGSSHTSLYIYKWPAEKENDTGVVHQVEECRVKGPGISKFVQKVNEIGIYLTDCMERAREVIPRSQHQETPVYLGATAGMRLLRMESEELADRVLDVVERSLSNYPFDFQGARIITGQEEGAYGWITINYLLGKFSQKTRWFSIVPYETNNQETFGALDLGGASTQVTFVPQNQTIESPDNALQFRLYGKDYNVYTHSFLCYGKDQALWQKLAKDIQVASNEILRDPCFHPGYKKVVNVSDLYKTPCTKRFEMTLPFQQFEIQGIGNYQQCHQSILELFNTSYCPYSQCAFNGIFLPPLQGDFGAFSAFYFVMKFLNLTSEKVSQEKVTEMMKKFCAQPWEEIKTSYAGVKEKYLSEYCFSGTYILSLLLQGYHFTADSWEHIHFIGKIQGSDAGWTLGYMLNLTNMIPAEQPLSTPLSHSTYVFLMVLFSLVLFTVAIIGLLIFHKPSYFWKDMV
In words: Inhibition of human NTPDase 1 expressed in human 293T cells. Format: cell-based.

The target in experiment [3] is P2Y purinoceptor 6 (Rattus norvegicus) (UniProt Q63371). Kind of experiment: Agonist activity at rat P2Y6 receptor expressed in human 1321N1 cells assessed as increase in intracellular calcium concentration at 100 uM by dual-excitation spectrofluorimetric analysis. Format: functional, cell-based.
Experiment [4] addresses T3, Ectonucleoside triphosphate diphosphohydrolase 8 (Homo sapiens) (UniProt Q5MY95).
T3 sequence (whole entry): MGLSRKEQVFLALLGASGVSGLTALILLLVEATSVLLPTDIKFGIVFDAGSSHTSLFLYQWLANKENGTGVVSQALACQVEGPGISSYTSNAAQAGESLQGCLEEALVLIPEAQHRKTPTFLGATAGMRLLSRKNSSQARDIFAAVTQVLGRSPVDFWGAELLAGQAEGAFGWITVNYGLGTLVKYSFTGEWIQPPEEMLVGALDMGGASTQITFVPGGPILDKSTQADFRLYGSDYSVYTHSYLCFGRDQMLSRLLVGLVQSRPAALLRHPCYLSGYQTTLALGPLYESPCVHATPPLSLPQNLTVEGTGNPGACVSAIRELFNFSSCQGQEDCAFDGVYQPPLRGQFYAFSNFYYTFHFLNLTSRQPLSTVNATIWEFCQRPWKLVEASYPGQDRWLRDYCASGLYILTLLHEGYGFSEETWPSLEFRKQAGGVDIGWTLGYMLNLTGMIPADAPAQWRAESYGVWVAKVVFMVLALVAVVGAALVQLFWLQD
In words: Inhibition of human NTPDase 8 expressed in human 293T cells. Format: cell-based.

For experiment [5], the target named is T4, Ectonucleoside triphosphate diphosphohydrolase 3 (Homo sapiens) (UniProt O75355).
T4 sequence (whole entry): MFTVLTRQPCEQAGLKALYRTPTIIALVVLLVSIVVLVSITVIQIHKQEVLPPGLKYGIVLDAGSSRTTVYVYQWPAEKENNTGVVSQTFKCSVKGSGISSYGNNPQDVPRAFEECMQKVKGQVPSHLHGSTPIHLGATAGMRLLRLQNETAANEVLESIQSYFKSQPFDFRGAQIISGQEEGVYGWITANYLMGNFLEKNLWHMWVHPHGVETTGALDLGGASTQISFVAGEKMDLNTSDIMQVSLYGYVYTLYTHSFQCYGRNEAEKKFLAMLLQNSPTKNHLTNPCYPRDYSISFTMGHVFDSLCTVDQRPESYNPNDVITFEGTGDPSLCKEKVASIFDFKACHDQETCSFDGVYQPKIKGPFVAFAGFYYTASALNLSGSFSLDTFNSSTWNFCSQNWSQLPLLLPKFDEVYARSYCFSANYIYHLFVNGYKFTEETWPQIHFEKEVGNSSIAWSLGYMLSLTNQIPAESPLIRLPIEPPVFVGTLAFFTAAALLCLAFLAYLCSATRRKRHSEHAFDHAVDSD
Kind of experiment: Activity of human NTPDase 3 expressed in human 293T cells assessed as drug hydrolysis at 100 uM after 20 mins relative to ATP. Format: cell-based. Set-up: scale not given: the % may be the effect or the level left. The procedure, abridged: (§1)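 Human NTPDase1, 2, 3 or 8 in crude extracts of transfected 293T cells, pre-incubated 3 min at 37 °C in Tris-Ringer buffer pH 7.4. […] Untransfected-cell extract activity subtracted.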

For experiment [6], the target named is T5, P2Y purinoceptor 4 (Homo sapiens, UniProt P51582). In words: Agonist activity at human P2Y4 receptor expressed in human 1321N1 cells assessed as increase in intracellular calcium concentration by dual-excitation spectrofluorimetric analysis. Format: functional, cell-based. An outline of the steps: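 1321N1 astrocytoma cells stably expressing the receptor (turkey P2Y1, human P2Y2, human P2Y4, rat P2Y6) were grown with G-418 selection. Fura-2-loaded cell suspensions were exposed at 37 °C in 10 mM HEPES-buffered saline pH 7.4 with 1 mM CaCl2 and 1 mM MgCl2. Peak [Ca2+]i rise was measured over a range of concentrations to derive EC50.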
Background: Calcium flux is commonly read through the fluorescence of an indicator in the cells.

The target in experiment [7] is T1, Ectonucleoside triphosphate diphosphohydrolase 2 (Homo sapiens). In words: Activity of human NTPDase 2 expressed in human 293T cells assessed as drug hydrolysis at 100 uM after 20 mins relative to ATP. Format: cell-based. The arrangement: scale not given: the % may be the effect or the level left. An outline of the steps:
as §1

Experiment [8] deals with T5, P2Y purinoceptor 4. Kind of experiment: Antagonist activity at human P2Y4 receptor expressed in human 1321N1 cells assessed as inhibition of UTP-induced increase in intracellular calcium concentration by dual-excitation spectrofluorimetric analysis. It counts as functional, cell-based. The procedure, abridged:
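Fura-2-loaded suspensions of stably transfected 1321N1 cells were assayed at 37 °C in HEPES-buffered saline pH 7.4 with 1 mM Ca2+ and Mg2+. […] [Ca2+]i was read by dual-excitation spectrofluorometry.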

For experiment [9], the target named is T3, Ectonucleoside triphosphate diphosphohydrolase 8 (Homo sapiens). In words: Activity of human NTPDase 8 expressed in human 293T cells assessed as drug hydrolysis at 100 uM after 20 mins relative to ATP. Format: cell-based. The arrangement: scale not given: the % may be the effect or the level left. The procedure, abridged: as §1
Experiment [10] concerns the target P2Y purinoceptor 1 (Meleagris gallopavo) (UniProt P49652). Kind of experiment: Agonist activity at turkey P2Y1 receptor expressed in human 1321N1 cells assessed as increase in intracellular calcium concentration by dual-excitation spectrofluorimetric analysis. Format: functional, cell-based.

The values that follow come from ChEMBL document CHEMBL1137702, “Identification of hydrolytically stable and selective P2Y(1) receptor agonists” (Eur J Med Chem, 2009).

Activity calls are given as the source filed them. The rule behind the calls is not given here.

Chain of P2Y purinoceptor 1 (Meleagris gallopavo) (P49652 whole entry): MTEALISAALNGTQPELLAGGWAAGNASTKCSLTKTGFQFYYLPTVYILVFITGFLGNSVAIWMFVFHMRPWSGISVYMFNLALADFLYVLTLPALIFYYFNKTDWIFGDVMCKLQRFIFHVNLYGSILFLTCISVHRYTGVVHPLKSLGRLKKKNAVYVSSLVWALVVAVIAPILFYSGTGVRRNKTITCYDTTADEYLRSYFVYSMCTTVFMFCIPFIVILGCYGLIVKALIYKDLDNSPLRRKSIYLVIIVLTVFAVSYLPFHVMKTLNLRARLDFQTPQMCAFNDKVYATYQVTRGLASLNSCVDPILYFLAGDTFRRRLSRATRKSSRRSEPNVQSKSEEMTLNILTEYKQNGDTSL
T5 sequence (P51582 whole entry): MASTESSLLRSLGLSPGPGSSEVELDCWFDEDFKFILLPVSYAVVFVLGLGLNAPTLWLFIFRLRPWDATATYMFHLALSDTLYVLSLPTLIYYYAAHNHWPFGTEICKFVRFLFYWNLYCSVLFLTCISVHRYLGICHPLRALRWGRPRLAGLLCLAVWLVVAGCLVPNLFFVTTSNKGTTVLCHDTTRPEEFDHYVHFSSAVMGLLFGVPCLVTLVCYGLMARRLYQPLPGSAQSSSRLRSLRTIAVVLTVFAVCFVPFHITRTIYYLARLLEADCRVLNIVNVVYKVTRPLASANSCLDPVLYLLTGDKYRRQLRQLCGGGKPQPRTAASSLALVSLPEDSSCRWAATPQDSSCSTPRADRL
Chain of P2Y purinoceptor 6 (Rattus norvegicus) (Q63371 whole entry): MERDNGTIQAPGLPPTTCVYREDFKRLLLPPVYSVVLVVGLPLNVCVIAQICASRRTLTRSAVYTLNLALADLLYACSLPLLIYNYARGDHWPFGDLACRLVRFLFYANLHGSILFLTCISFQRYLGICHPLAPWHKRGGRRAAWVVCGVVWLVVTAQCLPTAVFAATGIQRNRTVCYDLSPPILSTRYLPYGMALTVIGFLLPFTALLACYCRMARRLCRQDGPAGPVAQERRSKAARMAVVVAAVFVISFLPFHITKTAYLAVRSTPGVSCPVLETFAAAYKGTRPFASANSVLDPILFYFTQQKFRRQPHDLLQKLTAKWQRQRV

In the case of `CSc1nc(N)c2ncn([C@@H]3O[C@H](COP(=O)(O)OP(=O)(O)CP(=O)(O)O)[C@@H](O)[C@H]3O)c2n1`, the outcome (in experiment [1]; in experiment [2]; in [4]; on P2Y purinoceptor 4 [6]; at P2Y purinoceptor 4 [8]) was inactive. In addition, the result in [3] was Active. For the same compound, the Activity in experiment [5] turned out to be 7%; in experiment [7], 2%; in [9], 7%.
On to `BP(=O)(OC[C@H]1O[C@@H](n2cnc3c(N)ncnc32)[C@H](O)[C@@H]1O)OP(=O)(O)CP(=O)(O)O` (stereo partly specified), for which the result (in experiment [1]; in experiment [2]; in experiment [4]; at P2Y purinoceptor 4 [6]; in [10]; on P2Y purinoceptor 4 [8]) was inactive. For the same compound, the Activity in [5] stood at 0%; in experiment [7], 1%; in [9], 2%.
Turning to `BP(=O)(OC[C@H]1O[C@@H](n2cnc3c(N)nc(SC)nc32)[C@H](O)[C@@H]1O)OP(=O)(O)CP(=O)(O)O` (single isomer, unassigned; diastereomer A), the result (in experiment [1]; in experiment [2]; in experiment [4]; on P2Y purinoceptor 4 [6]; in experiment [10]; on P2Y purinoceptor 4 [8]) was inactive. Further, the figures for the Activity in experiment [5], in experiment [7] and in experiment [9] were 2%, 1% and 4%, respectively.
Consider `BP(=O)(OC[C@H]1O[C@@H](n2cnc3c(N)nc(SC)nc32)[C@H](O)[C@@H]1O)OP(=O)(O)CP(=O)(O)O` (single isomer, unassigned; diastereomer B), for which the outcome (in experiment [1]; in [2]; in experiment [4]; at P2Y purinoceptor 4 [6]; on P2Y purinoceptor 4 [8]) was inactive. Also, in experiment [3], the outcome was Active. Further, the results for the Activity in experiment [5], in [7] and in [9] were 2%, 1% and 3%, respectively.
As for `BP(=O)(OC[C@H]1O[C@@H](n2cnc3c(N)ncnc32)[C@H](O)[C@@H]1O)OP(=O)(O)CP(=O)(O)O` (single isomer, unassigned; diastereomer B), the outcome (in experiment [1]; in [2]; in experiment [4]; at P2Y purinoceptor 4 [6]; in experiment [10]; on P2Y purinoceptor 4 [8]) was inactive. Moreover, the result in [3] was Active. The Activity is 6% in [5], 0% in [7] and less than 1% in experiment [9].
